Reference: ChEMBL document CHEMBL1909641, “Rational design of 2-pyrrolinones as inhibitors of HIV-1 integrase” (Bioorg Med Chem Lett, 2011)

How the values were obtained:
[1] = target: T1, Human immunodeficiency virus type 1 integrase (Human immunodeficiency virus 1, UniProt Q7ZJM1); assay: Inhibition of HIV1 integrase-mediated 3' processing of viral DNA after 30 mins by PAGE
[2] = target: T1, Human immunodeficiency virus type 1 integrase; assay: Inhibition of HIV1 integrase-mediated single strand tansfer of viral DNA after 30 mins by PAGE
[3] = test system: Human immunodeficiency virus 1; assay: Antiviral activity against HIV1 pNL4.3 infected in human TZM-bl cells by luciferase reporter gene assay; type: functional, organism-based
[4] = Cytotoxicity against human TZM-bl cells infected with HIV1 pNL4.3; type: cell-based
Procedure, shortened: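 CC50 is the cytostatic concentration required to kill 50% of TZM-bl cells.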

[5] = Selectivity index, ratio of CC50 against human TZM-bl cells to EC50 for inhibition of HIV1 integrase activity in TZM-bl cells infected with HIV1 pNL4.3; type: toxicity, cell-based; settings: read-out: Ratio CC50/EC50
Procedure, shortened: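 SI is calculated as the CC50 in TZM-bl cells divided by the antiviral EC50.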

T1 sequence (Q7ZJM1 whole entry): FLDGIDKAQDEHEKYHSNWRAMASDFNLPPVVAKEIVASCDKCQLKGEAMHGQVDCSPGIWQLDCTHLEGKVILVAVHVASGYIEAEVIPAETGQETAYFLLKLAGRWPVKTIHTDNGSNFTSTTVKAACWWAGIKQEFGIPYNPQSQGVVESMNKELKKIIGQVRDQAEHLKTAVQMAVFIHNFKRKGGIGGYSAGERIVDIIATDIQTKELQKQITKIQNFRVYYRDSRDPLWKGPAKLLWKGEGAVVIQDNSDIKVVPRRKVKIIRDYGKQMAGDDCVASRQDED

SMILES	IC50 [1] [µM]	IC50 [2] [µM]	EC50 ([3]; Human immunodeficiency virus 1, pNL4.3, TZM-bl, read-out: EC50) [µM]	EC50 ([3]; tzm-bl)	CC50 [4] [µM]	selectivity ratio [5]
CC(C)CN1C(=O)C(O)=C(C(=O)c2ccccc2)C1c1ccccc1 (stereo not given)	> 100	> 100				
COc1ccc(CCN2C(=O)C(O)=C(C(=O)c3ccccn3)C2c2cccc(Cl)c2)cc1 (stereo not given)	77	40	0.317		26.6	83.7
CN1C(=O)C(O)=C(C(=O)c2ccccc2)C1c1cccc(Cl)c1 (stereo not given)	> 100	> 100				
COc1ccc(CCN2C(=O)C(O)=C(C(=O)c3ccccc3)C2c2ccccc2)cc1 (stereo not given)	80	45		Not Active	830	
COc1ccc(CCN2C(=O)C(O)=C(C(=O)c3ccccc3)C2c2ccc(O)cc2)cc1 (stereo not given)	> 100	100		Not Active	459	

The next lines start with results.

IC50 [1] [µM]	IC50 [2] [µM]	EC50 ([3]; Human immunodeficiency virus 1, pNL4.3, TZM-bl, read-out: EC50) [µM]	EC50 ([3]; tzm-bl)	SMILES	CC50 [4] [µM]	selectivity ratio [5]
> 100	> 100			CN1C(=O)C(O)=C(C(=O)c2ccccn2)C1c1cccc(Cl)c1 (stereo not given)		
> 100	> 100			CN1C(=O)C(O)=C(C(=O)c2ccccc2)C1c1ccc([N+](=O)[O-])cc1 (stereo not given)		
89	44		Not Active	O=C(C1=C(O)C(=O)N(c2ccccc2)C1c1ccc([N+](=O)[O-])cc1)c1ccccc1 (stereo not given)	790	
